Results of several laboratories.
Lines come from different studies, so protocols differ.
Target: RAC-alpha serine/threonine-protein kinase (AKT1, Homo sapiens, UniProt P31749)

SMILES | observed | mode | method | tested at | measurement | value
C#Cc1cnc(Nc2ccnc(CO)c2)nc1Nc1ccccc1S(C)(=O)=NC#N (stereo not shown) | cell-free assay | – | – | 1 µM | remaining signal | 100%
CO[C@@H]1[C@H](N(C)C(=O)c2ccccc2)C[C@H]2O[C@]1(C)n1c3ccccc3c3c4c(c5c6ccccc6n2c5c31)C(=O)NC4 | enzyme activity | inhibitor | – | 1 µM | inhibition | 7%
C1=C/COCc2cc(ccc2OCCN2CCCC2)Nc2nccc(n2)-c2cccc(c2)COC/1 | binding | – | – | 0.1 µM | remaining binding | 100%
Cc1ccc(NC(=O)c2ccnc(C(F)(F)F)c2)cc1-c1cc(OCCO)nc(N2CCOCC2)c1 | binding | – | – | 1 µM | remaining binding | 99%
N#Cc1ccc(NC(=O)Nc2ccccc2)cc1 | cell-free assay | – | competition with immobilised ligand | 25 µM | remaining binding | 100%
CCCCC(=O)Nc1ccc(-c2ccc3ncn(CCC)c(=O)c3c2)cn1 | binding | – | competition with immobilised ligand | 0.5 µM | remaining binding | 100%
COc1ccc2oc(-c3ccc4nc(N)oc4c3)c/c(=N\c3ccccc3NC(=O)CCN)c2c1 | binding | – | – | 1 µM | remaining binding | 91%
Cc1cc(O)c(-c2ccc([C@@H](C)CN(C)C)cc2)c2c1[nH]c(=O)c1sccc12 | enzyme activity | inhibitor | – | 0.1 µM | inhibition | -0.622%
C=CC(=O)N1CCC([C@@H]2CCNc3c(C(N)=O)c(-c4ccc(Oc5ccccc5)cc4)nn32)CC1 | enzyme activity | inhibitor | – | 1 µM | inhibition | 7%
COc1ccc2[nH]c3c4[nH]c5ccc(OC)cc5c4c4c(c3c2c1)C(=O)NC4=O | binding | – | – | 1 µM | remaining binding | 72%
